Experimental data as given in ChEMBL document CHEMBL1159065, “Conjugates of desferrioxamine B (DFOB) with derivatives of adamantane or with orally available chelators as potential agents for treating iron overload” (J Med Chem, 2010).
Converted amounts (≈) assume the structure as drawn. The source made the active and inactive calls. No cut-off for these calls is given here.

What was measured:
[1] = Partition coefficient, log P by shake flask method; type: physicochemical; settings: octanol/water
[2] = Toxicity in MDCK cells by MTT method; type: cell-based, Canis lupus familiaris; settings: dog
How it was run: (§1)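 MTT proliferation assay giving IC50; MTT colour checked proportional to viable cell number by Trypan blue (SK-N-MC) or total cell protein (MDCK II). SK-N-MC grown as in earlier work; MDCK II cultured by standard procedures.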

[3] = target: Serotransferrin (Homo sapiens) (UniProt P02787); assay: Inhibition of [59Fe] uptake from [59Fe]transferrin in human SK-N-MC cells assessed as at 50 uM after 3 hrs relative to untreated control; values are per cent of control
[4] = system: SK-N-MC; assay: Induction of [59Fe] mobilization in human SK-N-MC cells prelabeled with [59Fe]transferrin at 50 uM after 3 hrs relative to untreated control; type: functional
How it was run: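 Cells prelabeled with 59Fe-Tf (0.75 μM), 3 h, 37 °C; washed four times in ice-cold PBS, then exposed to chelator (50 μM) 3 h at 37 °C. Medium removed by Pasteur pipet; gamma counting of cell pellet and supernatant gives released 59Fe as % of cellular 59Fe. Mean ± SD, three experiments, triplicate determinations each.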

[5] = Solubility in water; type: physicochemical
[6] = Toxicity in human SK-N-MC cells by MTT method; type: cell-based; how it was run: as §1
[7] = target: Serotransferrin (Homo sapiens) (UniProt P02787); assay: Inhibition of [59Fe] uptake from [59Fe]transferrin in human SK-N-MC cells at 50 uM after 3 hrs relative to relative to desferrioxamine B; type: cell-based
How it was run: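 SK-N-MC cells incubated with 59Fe-Tf (0.75 μM) plus chelator (50 μM), 3 h at 37 °C; washed four times in ice-cold PBS, then Pronase (1 mg/mL) 30 min at 4 °C. Pronase-insensitive pellet after centrifugation taken as internalized 59Fe, expressed as % of untreated control. Mean ± SD, three experiments, triplicate determinations each.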

[8] = Partition coefficient, log P by RP-HPLC; type: physicochemical; settings: octanol/water
[9] = system: SK-N-MC; assay: Induction of [59Fe] mobilization in human SK-N-MC cells prelabeled with [59Fe]transferrin at 50 uM after 3 hrs relative to desferrioxamine B; type: functional
How it was run: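 Cells were prelabeled with 59Fe-Tf (0.75 μM) for 3 h at 37 °C, washed four times with ice-cold PBS, then exposed to chelator (50 μM) for 3 h at 37 °C. Released 59Fe in the medium and cell-pellet 59Fe were counted by γ-counter. DFOB was run in parallel. Data are mean ± SD of three experiments, each with triplicate determinations.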

Sequence of Serotransferrin (Homo sapiens) (P02787 whole entry): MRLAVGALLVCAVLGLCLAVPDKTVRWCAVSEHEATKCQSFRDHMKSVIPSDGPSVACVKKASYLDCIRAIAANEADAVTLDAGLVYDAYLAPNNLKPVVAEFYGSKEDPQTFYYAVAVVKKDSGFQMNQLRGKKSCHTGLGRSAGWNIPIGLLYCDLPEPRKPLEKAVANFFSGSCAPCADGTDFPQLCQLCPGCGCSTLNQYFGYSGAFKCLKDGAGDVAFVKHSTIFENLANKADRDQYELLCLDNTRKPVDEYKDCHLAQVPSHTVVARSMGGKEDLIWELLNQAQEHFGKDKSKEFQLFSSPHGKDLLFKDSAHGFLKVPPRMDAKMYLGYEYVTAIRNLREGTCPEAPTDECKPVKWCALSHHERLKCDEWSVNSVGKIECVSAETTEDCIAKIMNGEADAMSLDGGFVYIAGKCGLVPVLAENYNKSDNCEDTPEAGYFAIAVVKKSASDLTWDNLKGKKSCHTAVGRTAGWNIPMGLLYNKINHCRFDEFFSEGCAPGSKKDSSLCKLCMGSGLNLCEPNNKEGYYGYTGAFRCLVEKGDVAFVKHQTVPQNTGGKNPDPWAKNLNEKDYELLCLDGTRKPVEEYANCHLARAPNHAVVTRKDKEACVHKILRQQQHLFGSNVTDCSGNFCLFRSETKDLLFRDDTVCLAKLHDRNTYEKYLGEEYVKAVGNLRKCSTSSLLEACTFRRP

| Structure (SMILES) | logP [1] | IC50 [2] [µM] | residual activity [3] [%] | Activity [4] | solubility [5] [mM] | IC50 [6] [µM] | inhibition [7] | logP [8] | fold change (FC) [9] |
| --- | --- | --- | --- | --- | --- | --- | --- | --- | --- |
| c1ccc2ccccc2c1 | 3.32 | – | – | – | – | – | – | – | – |
| CC(=O)N(O)CCCCCNC(=O)CCC(=O)N(O)CCCCCNC(=O)CCC(=O)N(O)CCCCCN [DEFEROXAMINE] | – | 9.49 | 87 | 12% | 400 (≈ 224 mg/mL) | 16 | – | – | – |
| CC(=O)N(O)CCCCCNC(=O)CCC(=O)N(O)CCCCCNC(=O)CCC(=O)N(O)CCCCCNC(=O)CC12CC3CC(CC(C3)C1)C2 | 2.21 | 226 | – | – | – | 167 | Active | 1.47 | 2.8 |
| CN(C)C(=S)NN=C(c1ccccn1)c1ccccn1 | – | – | 12 | – | – | – | – | – | – |
| CC(=O)N(O)CCCCCNC(=O)CCC(=O)N(O)CCCCCNC(=O)CCC(=O)N(O)CCCCCNC(=O)C12CC3CC(C)(CC(C)(C3)C1)C2 | 2.92 | 163 | 18 | – | – | 92.4 | Active | 1.95 | 3 |
| COC(=O)c1ccccc1C(=O)OC [DIMETHYL PHTHALATE] | 1.61 | – | – | – | – | – | – | – | – |
| CC(=O)N(O)CCCCCNC(=O)CCC(=O)N(O)CCCCCNC(=O)CCC(=O)N(O)CCCCCNC(=O)c1ccc(-n2nc(-c3ccccc3O)nc2-c2ccccc2O)cc1 | 2.17 | 23.4 | – | Active | – | 20.6 | Active | 3.02 | – |
| CC(=O)N(O)CCCCCNC(=O)CCC(=O)N(O)CCCCCNC(=O)CCC(=O)N(O)CCCCCNC(=O)Cn1ccc(=O)c(O)c1C | -1.29 | > 300 | – | – | – | > 200 | – | -1.16 | – |
| CC(=O)N(O)CCCCCNC(=O)CCC(=O)N(O)CCCCCNC(=O)CCC(=O)N(O)CCCCCNC(=O)C12CC3CC(CC(C3)C1)C2 | 2.11 | 119 | – | – | – | 174 | Active | 1.29 | 2.2 |
| CC(=O)N(O)CCCCCNC(=O)CCC(=O)N(O)CCCCCNC(=O)CCC(=O)N(O)CCCCCNC(=O)COc1ccc(C)cc1 | 1.68 | > 150 | – | Active | – | > 200 | Active | 0.93 | – |
| CC(=O)N(O)CCCCCNC(=O)CCC(=O)N(O)CCCCCNC(=O)CCC(=O)N(O)CCCCCNC(=O)C12CC3CC(CC(O)(C3)C1)C2 | 0.29 | > 100 | – | inactive | – | > 200 | – | -0.11 | – |
| O=C(O)c1ccc(-n2nc(-c3ccccc3O)nc2-c2ccccc2O)cc1 [DEFERASIROX] | 3.8 | – | 39 | – | – | 20.5 | – | – | – |
| Cc1c(O)c(=O)ccn1C [DEFERIPRONE] | -1.02 | – | – | inactive | – | 166 | – | – | – |
| c1ccc2c(c1)oc1ccccc12 [DIBENZOFURAN] | 4.04 | – | – | – | – | – | – | – | – |
